Here are results for 22 compounds from ChEMBL document CHEMBL1121762, “2-(Isoxazolylethenyl)phenoxypropanolamines: a new class of beta-receptor antagonists with antihypertensive activity” (1981).

Common to all, as to format: functional
In experiment [1] the test system is Rattus norvegicus. Briefly: Relative potency required for hypotensive activity in anesthetized rat. In short, it runs like this:
(§1)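 Male Sprague-Dawley rats, 230-280 g, anesthetized with urethane 1.78 g/kg ip; groups of two to five. Compound given iv. Mean carotid arterial pressure recorded by transducer. ED20 = dose lowering mean carotid pressure by 20%; 95% confidence limits; relative potency versus labetalol (=1.0).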

The subject of experiment [2] is Rattus norvegicus. Nature of the experiment: Relative potency required for inhibition of isoproterenol-induced tachycardia in pithed rat after intravenous administration. In short, it runs like this: (§2)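 Male Sprague-Dawley rats, 200-240 g, anesthetized with amobarbital 120 mg/kg ip, pithed and ventilated via tracheal cannula; groups of two to five. Isoproterenol 0.1 μg/kg iv given before and 5 min after iv compound; heart rate by rate meter. ED50 = dose halving tachycardia; 95% confidence limits; relative potency vs labetalol (=1.0).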

The test system of experiment [3] is Rattus norvegicus. Nature of the experiment: Dose required for inhibition of isoproterenol-induced tachycardia in pithed rat after intravenous administration. An outline of the steps: as §2
Experiment [4] concerns Rattus norvegicus. Nature of the experiment: Dose required for hypotensive activity in anesthetized rat after intravenous administration. An outline of the steps: as §1
In experiment [5] the test system is Rattus norvegicus. Nature of the experiment: Relative potency required for antihypertensive activity in spontaneous hypertensive rats after oral administration. In short, it runs like this:
(§3)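 Male SH rats (Okamoto strain), 250-380 g, groups of four to eight, dosed orally. Systolic pressure by tail cuff at 35 °C ambient, before and 2 h after dosing. ED20 = dose lowering systolic pressure 20%, corrected for placebo controls; from log dose vs Δ% regression; relative potency vs labetalol (=1.0).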

Experiment [6] relates to Rattus norvegicus. Briefly: Dose required for antihypertensive activity in spontaneous hypertensive rats after oral administration. In short, it runs like this:
as §3

For experiment [7], the system named is Rattus norvegicus. Nature of the experiment: Dose required for inhibition of L-phenylephrine-induced pressor response in pithed rats after intravenous administration. An outline of the steps:
(§4)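 Pithed male Sprague-Dawley rats, 200-240 g, amobarbital 120 mg/kg ip, artificially ventilated; three to five per dose. l-Phenylephrine 1.47 μg/kg iv before and 5 min after iv compound; carotid pressure recorded. ED50 = dose halving phenylephrine pressor rise; 95% confidence limits; relative potency vs labetalol (=1.0).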

For experiment [8], the species on record is Rattus norvegicus. Briefly: Relative potency required for inhibition of L-phenylephrine-induced pressor response in pithed rats. In short, it runs like this: as §4
Experiment [9] concerns Rattus norvegicus. Briefly: Dose of compound required for hypotensive activity in anesthetized rat. In short, it runs like this:
as §1

Broadly, the ED50 is the dose at which the effect has come halfway, by size or by number of responders. Lower therefore signals greater potency.

In the case of `Cc1cc(/C=C/c2ccccc2OCC(O)CNC(C)C)no1.Cl` (stereo not given), the Relative potency in [1] is about 2.4; in [2], 41.2; in experiment [5], 1. The ED50 in [3] came to 0.0034 mg/kg. The ED20 in experiment [4] was about 2.15 mg/kg; in experiment [6], about 46.4 mg/kg.

Turning to `COCc1cc(/C=C/c2ccccc2OCC(O)CNC(C)C)on1.Cl` (stereo not given), the Relative potency in [1] is recorded as about 5.2; in [2], 21.9; in experiment [5], 2.6; in experiment [8] it was 0.8. Also, the ED50 was 0.0064 mg/kg in experiment [3] and 0.61 mg/kg in experiment [7]. Besides, the ED20 was about 1 mg/kg in experiment [4] and 18.2 mg/kg in [6].

Take `COCc1cc(/C=C/c2ccccc2OCC(O)CNC2CC2)on1` (stereo not given): the Relative potency is reported as about 5.2 in experiment [1], about 14 in experiment [2], about 4.8 in experiment [5] and 0.6 in [8]. Also, the ED50 in experiment [3] is about 0.01 mg/kg; in [7], 0.73 mg/kg. The ED20 was about 1 mg/kg in experiment [4] and about 10 mg/kg in experiment [6].

In the case of `Cc1cc(/C=C/c2ccccc2OCC(O)CNC(C)C)on1` (stereo not given), the Relative potency is 8 in experiment [1] and 23.3 in [2]. This compound gave a 50% effective dose (ED50) in experiment [3] of 0.006 mg/kg. Moreover, the ED20 in experiment [4] was about 0.65 mg/kg; in experiment [6], over 21.5 mg/kg.

Regarding `Cc1noc(/C=C/c2ccccc2OCC(O)CNC(C)(C)C)c1Cl` (stereo not given), the Relative potency in experiment [1] is listed as about 5.2; in experiment [2], 10. This compound registered an ED50 in [3] of 0.014 mg/kg. Also, the values for the ED20 in experiment [4] and in experiment [6] were about 1 mg/kg and over 21.5 mg/kg, respectively.

Regarding `Cc1cc(/C=C/c2ccccc2OCC(O)CNC(C)CCc2ccccc2)on1` (stereo not given), the values for the Relative potency in experiment [1], in [2] and in experiment [5] were about 5.2, about 3 and about 1, respectively. Moreover, the ED50 in experiment [3] was about 0.0464 mg/kg. The values for the ED20 in experiment [4] and in [6] were about 1 mg/kg and about 46.4 mg/kg, respectively.

Take `C#CC(C)(C)NCC(O)COc1ccccc1/C=C/c1cc(C)no1.Cl` (stereo not given): the Relative potency in [1] is 4.2; in experiment [2], about 2.1; in [5] it was about 1. Also, in [3], the ED50 was about 0.0681 mg/kg. For the same compound, the results for the ED20 in experiment [4] and in experiment [6] were about 1.25 mg/kg and about 46.4 mg/kg, respectively.

On to `Cc1cc(/C=C/c2ccccc2OCC(O)CNC(C)(C)C)on1.Cl` (stereo not given), for which the Relative potency in experiment [1] amounted to 13; in experiment [2], 15.9; in [5], 3.3; in experiment [8] it was 3.9. Moreover, the ED50 turned out to be 0.0088 mg/kg in [3] and 0.12 mg/kg in experiment [7]. Moreover, the ED20 in experiment [4] was determined as 0.4 mg/kg; in [6], 14.5 mg/kg.

In the case of `Cc1cc(C=Cc2ccccc2OCC(O)CNC(C)(C)C)no1.Cl` (stereo not given), the Relative potency in [1] is reported as about 2.4; in [2] it was 10.8; in experiment [5] it was about 2.2. In experiment [3], the ED50 was found to be 0.013 mg/kg. Also, the ED20 in experiment [4] was about 2.15 mg/kg; in experiment [6] it was about 21.5 mg/kg.

`CC(C)(C)NCC(O)COc1ccccc1/C=C/c1cc(C(C)(C)C)no1.Cl` (stereo not given) returned a Relative potency in experiment [2] of about 6.5. This compound also came in with an ED50 in experiment [3] of about 0.0215 mg/kg. In addition, the ED20 in [4] is over 1 mg/kg; in [6], over 46.4 mg/kg.

As for `Cc1noc(/C=C/c2ccccc2OCC(O)CNC(C)(C)C)c1[N+](=O)[O-]` (stereo not given), the Relative potency in experiment [1] is recorded as about 5.2; in [2], about 2.1. In addition, the ED50 in [3] is about 0.0681 mg/kg. In addition, the ED20 in experiment [4] was about 1 mg/kg; in experiment [6] it was over 21.5 mg/kg.

On to `CCc1cc(/C=C/c2ccccc2OCC(O)CNC(C)(C)C)on1.Cl` (stereo not given), for which the Relative potency was 5.6 in experiment [1] and about 6.5 in experiment [2]. The compound further had an ED50 in [3] of about 0.0215 mg/kg. Moreover, the values for the ED20 in experiment [4] and in experiment [6] were 0.93 mg/kg and over 21.5 mg/kg, respectively.

On to `COc1ccc(CC(C)NCC(O)COc2ccccc2/C=C/c2cc(C)no2)cc1OC` (stereo not given), for which the Relative potency in [1] is on record as about 2.4; in [2], about 3. Besides, in experiment [3], the ED50 is about 0.464 mg/kg. In addition, the ED20 in experiment [4] was about 2.15 mg/kg; in [6], over 21.5 mg/kg.

As for `Cc1cc(/C=C/c2ccccc2OCC(O)CNC(C)(C)CCc2ccc(O)cc2)on1` (stereo not given), the Relative potency was about 5.2 in [1], about 6.5 in experiment [2] and about 2.2 in [5]. The same compound came in with an ED50 in [3] of about 0.0215 mg/kg. Further, the ED20 in experiment [4] was about 1 mg/kg; in experiment [6] it was about 21.5 mg/kg.

In the case of `Cc1cc(/C=C/c2ccccc2OCC(O)CNC(C)CCc2ccc(O)cc2)on1` (stereo not given), the Relative potency is recorded as 10.6 in experiment [1], 12.7 in experiment [2] and about 1 in [5]. The compound further had an ED50 in [3] of 0.011 mg/kg. Further, the ED20 in experiment [4] was 0.49 mg/kg; in experiment [6], about 46.4 mg/kg.

As to `Cc1cc(/C=C/c2ccccc2OCC(O)CNC2CC2)on1` (stereo not given), the Relative potency in [1] is about 3.5; in experiment [2] it was 15.4; in experiment [5] it was about 2.2; in experiment [8], 0.8. Moreover, the results for the ED50 in [3] and in experiment [7] were 0.0091 mg/kg and 0.63 mg/kg, respectively. For the same compound, the ED20 in experiment [4] was about 1.47 mg/kg; in [6], about 21.5 mg/kg.

For the compound `COCc1cc(/C=C/c2ccccc2OCC(O)CNC(C)(C)C)on1.Cl` (stereo not given), the Relative potency in [1] is given as about 6.5; in [2], 18.9; in experiment [5] it was about 2.2; in experiment [8] it was 2.2. The ED50 in [3] was found to be 0.0074 mg/kg; in experiment [7] it was 0.21 mg/kg. Moreover, the ED20 in experiment [4] was about 0.8 mg/kg; in [6] it was about 21.5 mg/kg.

Consider `CC(C)NCC(O)COc1ccccc1/C=C/c1cc(Cl)no1` (stereo not given), for which the Relative potency in [1] is reported as 7.6; in experiment [2] it was 3. The same compound registered an ED50 in experiment [3] of 0.0464 mg/kg. Besides, the ED20 is 0.68 mg/kg in experiment [9] and over 21.5 mg/kg in experiment [6].

Consider `Cc1noc(/C=C/c2ccccc2OCC(O)CNC(C)(C)C)c1C` (stereo not given), for which the Relative potency is about 7.6 in [1] and about 6.5 in experiment [2]. In experiment [3], this compound gave an ED50 of about 0.0215 mg/kg. Besides, the values for the ED20 in [4] and in [6] were about 0.68 mg/kg and over 21.5 mg/kg, respectively.

`CCc1cc(/C=C/c2ccccc2OCC(O)CNC(C)C)on1.Cl` (stereo not given): the Relative potency was 12.7 in [1], about 6.5 in experiment [2] and 5.1 in experiment [5]. In experiment [3], this compound registered an ED50 of about 0.0215 mg/kg. In addition, the ED20 in [4] turned out to be 0.41 mg/kg; in [6], 9.38 mg/kg.

As for `CC(CCc1ccccc1)NCC(O)c1ccc(O)c(C(N)=O)c1` (stereo not given) [LABETALOL], the Relative potency in [1], in experiment [2], in [5] and in experiment [8] was 1 throughout. Besides, the ED50 in experiment [3] is 0.14 mg/kg; in experiment [7], 0.47 mg/kg. Further, the ED20 in [4] came to 5.2 mg/kg; in experiment [6], 47.7 mg/kg.

For the compound `COc1ccc(CCC(C)(C)NCC(O)COc2ccccc2/C=C/c2cc(C)no2)cc1` (stereo not given), the results for the Relative potency in experiment [1], in [2] and in experiment [5] were about 5.2, about 0.7 and about 2.2, respectively. For the same compound, the ED50 in [3] was about 0.215 mg/kg. The ED20 in [4] was about 1 mg/kg; in experiment [6], about 21.5 mg/kg.
